Common to all, as to type: cell-based
Assay [1] addresses T1, Integrin alpha-4/beta-7 (Mus musculus) (UniProt Q00651+P26011). Kind of assay: Inhibition of alpha4beta7 assessed as inhibition of Mn(2+)-activated adhesion of mouse TK-1 T cells to mouse MAdCAM-1 at 50 uM incubated for 1 hr by cell adhesion assay. Put shortly:
(§1)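 TK-1 cells (mouse AKR/Cum α4β7+/α4β1− CD8 T lymphoma), grown at 37 °C in RPMI 1640 with 10% FCS and 0.05 mM β-mercaptoethanol, were washed and held 1 h at room temperature in HBSS/10 mM Hepes with peptide. They were then activated with 2 mM MnCl₂ and added at 10⁶ cells/well to glass slides coated with mouse MAdCAM-1-Fc (10 μg/ml, FBS-blocked). Adhesion ran 30 min.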

Assay [2] has as its target T1, Integrin alpha-4/beta-7 (Mus musculus). Kind of assay: Inhibition of alpha4beta7 assessed as inhibition of Mn(2+)-activated adhesion of mouse TK-1 T cells to mouse MAdCAM-1 at 100 uM incubated for 1 hr by cell adhesion assay. In a few lines: as §1
Assay [3] has the same target. In words: Inhibition of alpha4beta7 assessed as inhibition of Mn(2+)-activated adhesion of mouse TK-1 T cells to mouse MAdCAM-1 at 25 uM incubated for 1 hr by cell adhesion assay. In a few lines: as §1
The target of assay [4] is T2, Integrin alpha-4/beta-7 (Mus musculus, UniProt P26011+Q00651).
T2 sequence (Q00651 whole entry): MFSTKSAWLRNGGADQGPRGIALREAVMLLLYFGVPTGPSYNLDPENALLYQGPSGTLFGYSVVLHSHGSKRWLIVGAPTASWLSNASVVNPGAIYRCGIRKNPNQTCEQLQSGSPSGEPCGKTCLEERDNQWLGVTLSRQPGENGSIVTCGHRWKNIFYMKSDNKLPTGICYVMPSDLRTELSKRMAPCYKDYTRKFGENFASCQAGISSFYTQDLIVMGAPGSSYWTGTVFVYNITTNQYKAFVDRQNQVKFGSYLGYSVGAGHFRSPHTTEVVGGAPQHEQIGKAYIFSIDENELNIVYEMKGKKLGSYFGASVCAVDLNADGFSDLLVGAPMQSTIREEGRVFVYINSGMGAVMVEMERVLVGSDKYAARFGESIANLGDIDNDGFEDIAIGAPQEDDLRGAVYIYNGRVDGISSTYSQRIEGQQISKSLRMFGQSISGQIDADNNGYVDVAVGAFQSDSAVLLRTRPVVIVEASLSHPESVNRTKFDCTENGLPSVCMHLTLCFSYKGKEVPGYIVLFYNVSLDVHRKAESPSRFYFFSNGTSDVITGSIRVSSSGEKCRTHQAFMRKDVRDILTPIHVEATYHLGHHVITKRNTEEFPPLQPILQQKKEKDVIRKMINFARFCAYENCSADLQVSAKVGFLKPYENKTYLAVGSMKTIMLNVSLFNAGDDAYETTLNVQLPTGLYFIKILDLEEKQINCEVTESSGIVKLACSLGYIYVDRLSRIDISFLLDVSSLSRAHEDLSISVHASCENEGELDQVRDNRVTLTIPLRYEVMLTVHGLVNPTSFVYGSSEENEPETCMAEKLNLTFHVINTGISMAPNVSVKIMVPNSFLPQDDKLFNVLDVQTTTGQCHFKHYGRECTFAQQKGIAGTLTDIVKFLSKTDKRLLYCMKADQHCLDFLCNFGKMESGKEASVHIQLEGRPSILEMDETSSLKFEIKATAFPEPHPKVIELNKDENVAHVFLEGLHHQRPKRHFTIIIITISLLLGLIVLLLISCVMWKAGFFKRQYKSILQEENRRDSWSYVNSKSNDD
T2 sequence (P26011 whole entry): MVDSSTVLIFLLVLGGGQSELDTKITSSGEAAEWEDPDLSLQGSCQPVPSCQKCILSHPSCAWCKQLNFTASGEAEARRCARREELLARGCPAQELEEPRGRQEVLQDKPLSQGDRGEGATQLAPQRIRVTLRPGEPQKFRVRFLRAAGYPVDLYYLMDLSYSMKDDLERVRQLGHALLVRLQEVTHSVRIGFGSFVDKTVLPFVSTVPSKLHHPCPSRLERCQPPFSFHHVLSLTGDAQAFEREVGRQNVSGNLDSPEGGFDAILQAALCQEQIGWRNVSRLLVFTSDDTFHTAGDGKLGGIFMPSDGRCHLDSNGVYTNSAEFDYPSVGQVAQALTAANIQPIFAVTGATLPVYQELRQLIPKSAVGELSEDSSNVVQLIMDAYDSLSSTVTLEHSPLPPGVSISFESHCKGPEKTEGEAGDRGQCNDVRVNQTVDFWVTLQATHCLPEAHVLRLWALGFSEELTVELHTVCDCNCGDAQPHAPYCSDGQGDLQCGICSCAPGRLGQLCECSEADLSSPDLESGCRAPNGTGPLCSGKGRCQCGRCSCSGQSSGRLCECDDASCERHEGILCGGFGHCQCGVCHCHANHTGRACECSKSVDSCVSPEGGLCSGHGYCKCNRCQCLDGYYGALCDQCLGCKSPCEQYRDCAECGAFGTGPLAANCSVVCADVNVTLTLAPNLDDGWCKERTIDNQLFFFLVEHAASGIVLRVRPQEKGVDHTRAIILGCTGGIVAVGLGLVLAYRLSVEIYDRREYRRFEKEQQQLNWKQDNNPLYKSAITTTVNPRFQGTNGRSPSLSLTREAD
In words: Inhibition of alpha4beta7 assessed as inhibition of Mn(2+)-activated adhesion of mouse TK-1 T cells to mouse MAdCAM-1 incubated for 1 hr by cell adhesion assay. In a few lines: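 TK-1 cells (mouse AKR/Cum CD8+ α4β7+/α4β1− T lymphoma), cultured at 37 °C in RPMI 1640 with 10% FCS and 0.05 mM β-mercaptoethanol. HBSS/10 mM Hepes buffer; cells preincubated with peptide 1 h at room temperature, then activated with MnCl2 to 2 mM. Added at 10⁶ cells/well to glass slides coated with mouse MAdCAM-1-Fc (10 µg/ml, 4 °C overnight, FBS-blocked); adhesion 30 min at room temperature.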

The target in assay [5] is T1, Integrin alpha-4/beta-7 (Mus musculus). In words: Inhibition of alpha4beta7 assessed as inhibition of Mn(2+)-activated adhesion of mouse TK-1 T cells to mouse MAdCAM-1 at <5 to 10 uM incubated for 1 hr by cell adhesion assay. In a few lines:
as §1

Activity calls are given as the source filed them. The rule behind the calls is not given here. *1 amine or outer side, *2 acyl side, *3 side chain or, on linkers, in order; H or OH if unused. Where a SMILES comes first, the peptide text is derived from it. [ ]: non-standard residue; d: D form. The star is where a group is joined. X2 = CCc1ccc(-c2ccc(C[C@H](N[*:1])C(=O)[*:2])cc2)cc1; Biotin = O=C1N[C@H]2[C@H](CS[C@H]2CCCCC(=O)*)N1; X1 = O=C([C@H](Cc1ccc(C2CCCCC2)cc1)N[*:1])[*:2]; Bip = N[C@@H](Cc1ccc(-c2ccccc2)cc1)C(=O)O

`N=C(N)NCCC[C@H](NC(=O)CCCC[C@@H]1SC[C@@H]2NC(=O)N[C@@H]21)C(=O)N[C@@H](CCCNC(=N)N)C(=O)N[C@@H](CCCNC(=N)N)C(=O)N[C@@H](CCCNC(=N)N)C(=O)N[C@@H](CCCNC(=N)N)C(=O)N[C@@H](CCCNC(=N)N)C(=O)N[C@@H](CCCNC(=N)N)C(=O)N[C@@H](CCCNC(=N)N)C(=O)N[C@@H](CCC(=O)O)C(=O)N[C@@H](CCCNC(=N)N)C(=O)N[C@@H](Cc1ccc(-c2ccccc2)cc1)C(=O)O` (Biotin-RRRRRRRRER[Bip]-OH): the figures for the inhibition in assay [1] and in assay [2] were 80.2% and 91.3%, respectively. For the same molecule, the inhibition result in assay [3] and in assay [5] was “Active” each time. For the same molecule, the IC50 (commonly the concentration at which inhibition is half-maximal) in assay [4] was 7.3 µM.

`N=C(N)NCCC[C@H](NC(=O)[C@H](CCCNC(=N)N)NC(=O)[C@H](CCCNC(=N)N)NC(=O)[C@H](CCCNC(=N)N)NC(=O)[C@H](CCCNC(=N)N)NC(=O)[C@H](CCCN=C(N)N)NC(=O)[C@H](CCCN=C(N)N)NC(=O)[C@H](CCCN=C(N)N)NC(=O)CCCC[C@@H]1SC[C@@H]2NC(=O)N[C@@H]21)C(=O)N[C@@H](CCC(=O)O)C(=O)N[C@@H](CCCN=C(N)N)C(=O)N[C@@H](Cc1ccc(C2CCCCC2)cc1)C(=O)O` (Biotin-RRRRRRRRER[X1]-OH): the IC50 in assay [4] was found to be 19 µM.

On to `CCc1ccc(-c2ccc(C[C@H](NC(=O)[C@H](CCCNC(=N)N)NC(=O)[C@H](CCC(=O)O)NC(=O)[C@H](CCCNC(=N)N)NC(=O)[C@H](CCCNC(=N)N)NC(=O)[C@H](CCCNC(=N)N)NC(=O)[C@H](CCCNC(=N)N)NC(=O)[C@H](CCCNC(=N)N)NC(=O)[C@H](CCCNC(=N)N)NC(=O)[C@H](CCCNC(=N)N)NC(=O)[C@H](CCCNC(=N)N)NC(=O)CCCC[C@@H]3SC[C@@H]4NC(=O)N[C@@H]43)C(=O)O)cc2)cc1` (Biotin-RRRRRRRRER[X2]-OH), for which the inhibition (commonly the share of the control response that was lost under treatment) in assay [1] came to 58%; in assay [2], 74.2%. In addition, the inhibition entry in assay [3] and in assay [5] was “Active” in each case. Besides, in assay [4], the IC50 is 14.3 µM.
